From ChEMBL document CHEMBL4715736, “Identification of anticancer agents based on the thieno[2,3-b]pyridine and 1H-pyrazole molecular scaffolds” (2016)

Experiments:
Assay type in all cases: functional
Conditions in all cases: read-out: Activity
SW-620 = experiment: Growth inhibition of human SW-620 cells assessed as cell growth at 10 uM incubated for 48 hrs by sulforhodamine B assay relative to control
Procedure, shortened: (§1)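 Run by the NCI Developmental Therapeutics Program as part of its 60-line human tumour panel. Each compound tested at a single 10 µM dose. Growth expressed as % relative to untreated control cells (100%).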

HCT-15 = experiment: Growth inhibition of human HCT-15 cells assessed as cell growth at 10 uM incubated for 48 hrs by sulforhodamine B assay relative to control
Procedure, shortened: (§2)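 Submitted to the NCI Developmental Therapeutics Program for the NCI60 human tumour cell line panel. First screen at a single 10 µM concentration. Read-out is growth relative to untreated control cells set at 100%.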

MDA-MB-435 = experiment: Growth inhibition of human MDA-MB-435 cells assessed as cell growth at 10 uM incubated for 48 hrs by sulforhodamine B assay relative to control; procedure, shortened: as §2
Hs-578T = experiment: Growth inhibition of human Hs-578T cells assessed as cell growth at 10 uM incubated for 48 hrs by sulforhodamine B assay relative to control; procedure, shortened: as §2
SN12C = experiment: Growth inhibition of human SN12C cells assessed as cell growth at 10 uM incubated for 48 hrs by sulforhodamine B assay relative to control; procedure, shortened: as §1
UACC-257 = experiment: Growth inhibition of human UACC-257 cells assessed as cell growth at 10 uM incubated for 48 hrs by sulforhodamine B assay relative to control; procedure, shortened: as §1
IGROV-1 = experiment: Growth inhibition of human IGROV-1 cells assessed as cell growth at 10 uM incubated for 48 hrs by sulforhodamine B assay relative to control; procedure, shortened: as §2
OVCAR-4 = experiment: Growth inhibition of human OVCAR-4 cells assessed as cell growth at 10 uM incubated for 48 hrs by sulforhodamine B assay relative to control; procedure, shortened: as §1
K562 = experiment: Growth inhibition of human K562 cells assessed as cell growth at 10 uM incubated for 48 hrs by sulforhodamine B assay relative to control; procedure, shortened: as §2
NCI-H322M = experiment: Growth inhibition of human NCI-H322M cells assessed as cell growth at 10 uM incubated for 48 hrs by sulforhodamine B assay relative to control; procedure, shortened: as §2
OVCAR-5 = experiment: Growth inhibition of human OVCAR-5 cells assessed as cell growth at 10 uM incubated for 48 hrs by sulforhodamine B assay relative to control; procedure, shortened: as §1
MOLT-4 = experiment: Growth inhibition of human MOLT-4 cells assessed as cell growth at 10 uM incubated for 48 hrs by sulforhodamine B assay relative to control; procedure, shortened: as §2
NCI-H226 = experiment: Growth inhibition of human NCI-H226 cells assessed as cell growth at 10 uM incubated for 48 hrs by sulforhodamine B assay relative to control; procedure, shortened: as §2
RXF 393 = experiment: Growth inhibition of human RXF 393 cells assessed as cell growth at 10 uM incubated for 48 hrs by sulforhodamine B assay relative to control; procedure, shortened: as §1
PC-3 = experiment: Growth inhibition of human PC-3 cells assessed as cell growth at 10 uM incubated for 48 hrs by sulforhodamine B assay relative to control; procedure, shortened: as §1
COLO 205 = experiment: Growth inhibition of human COLO 205 cells assessed as cell growth at 10 uM incubated for 48 hrs by sulforhodamine B assay relative to control
Procedure, shortened: (§3)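 NCI Developmental Therapeutics Program NCI60 panel. Compounds that were active in the 10 µM one-dose screen went on to dose–response testing. Growth at each concentration is expressed relative to untreated control (100%). GI50 (concentration giving 50% of maximal inhibition of proliferation) and TGI (concentration giving total growth inhibition) were derived from the curves.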

SK-MEL-5 = experiment: Growth inhibition of human SK-MEL-5 cells assessed as cell growth at 10 uM incubated for 48 hrs by sulforhodamine B assay relative to control; procedure, shortened: as §1
MDA-MB-231 = experiment: Growth inhibition of human MDA-MB-231 cells assessed as cell growth at 10 uM incubated for 48 hrs by sulforhodamine B assay relative to control; procedure, shortened: as §2
SF-539 = experiment: Growth inhibition of human SF-539 cells assessed as cell growth at 10 uM incubated for 48 hrs by sulforhodamine B assay relative to control; procedure, shortened: as §1
MCF7 = experiment: Growth inhibition of human MCF7 cells assessed as cell growth at 10 uM incubated for 48 hrs by sulforhodamine B assay relative to control; procedure, shortened: as §2
HOP-92 = experiment: Growth inhibition of human HOP-92 cells assessed as cell growth at 10 uM incubated for 48 hrs by sulforhodamine B assay relative to control; procedure, shortened: as §2
OVCAR-3 = experiment: Growth inhibition of human OVCAR-3 cells assessed as cell growth at 10 uM incubated for 48 hrs by sulforhodamine B assay relative to control; procedure, shortened: as §1
LOX IMVI = experiment: Growth inhibition of human LOX IMVI cells assessed as cell growth at 10 uM incubated for 48 hrs by sulforhodamine B assay relative to control; procedure, shortened: as §2
SNB-75 = experiment: Growth inhibition of human SNB-75 cells assessed as cell growth at 10 uM incubated for 48 hrs by sulforhodamine B assay relative to control; procedure, shortened: as §1
SF-268 = experiment: Growth inhibition of human SF-268 cells assessed as cell growth at 10 uM incubated for 48 hrs by sulforhodamine B assay relative to control; procedure, shortened: as §1
OVCAR-8 = experiment: Growth inhibition of human OVCAR-8 cells assessed as cell growth at 10 uM incubated for 48 hrs by sulforhodamine B assay relative to control; procedure, shortened: as §1
SNB-19 = experiment: Growth inhibition of human SNB-19 cells assessed as cell growth at 10 uM incubated for 48 hrs by sulforhodamine B assay relative to control; procedure, shortened: as §1
NCI-H460 = experiment: Growth inhibition of human NCI-H460 cells assessed as cell growth at 10 uM incubated for 48 hrs by sulforhodamine B assay relative to control; procedure, shortened: as §2
UO-31 = experiment: Growth inhibition of human UO-31 cells assessed as cell growth at 10 uM incubated for 48 hrs by sulforhodamine B assay relative to control; procedure, shortened: as §1
A498 = experiment: Growth inhibition of human A498 cells assessed as cell growth at 10 uM incubated for 48 hrs by sulforhodamine B assay relative to control; procedure, shortened: as §3
RPMI-8226 = experiment: Growth inhibition of human RPMI-8226 cells assessed as cell growth at 10 uM incubated for 48 hrs by sulforhodamine B assay relative to control; procedure, shortened: as §1
T47D = experiment: Growth inhibition of human T47D cells assessed as cell growth at 10 uM incubated for 48 hrs by sulforhodamine B assay relative to control; procedure, shortened: as §1
UACC-62 = experiment: Growth inhibition of human UACC-62 cells assessed as cell growth at 10 uM incubated for 48 hrs by sulforhodamine B assay relative to control; procedure, shortened: as §1
CCRF-CEM = experiment: Growth inhibition of human CCRF-CEM cells assessed as cell growth at 10 uM incubated for 48 hrs by sulforhodamine B assay relative to control; procedure, shortened: as §3
NCI/ADR-RES = experiment: Growth inhibition of human NCI/ADR-RES cells assessed as cell growth at 10 uM incubated for 48 hrs by sulforhodamine B assay relative to control; procedure, shortened: as §2

| SMILES | growth at 10 µM (SW-620) [%] | growth at 10 µM (HCT-15) [%] | growth at 10 µM (MDA-MB-435) [%] | growth at 10 µM (Hs-578T) [%] | growth at 10 µM (SN12C) [%] | growth at 10 µM (UACC-257) [%] | growth at 10 µM (IGROV-1) [%] | growth at 10 µM (K562) [%] | growth at 10 µM (NCI-H322M) [%] | growth at 10 µM (OVCAR-5) [%] | growth at 10 µM (MOLT-4) [%] | growth at 10 µM (NCI-H226) [%] | growth at 10 µM (RXF 393) [%] | growth at 10 µM (PC-3) [%] | growth at 10 µM (COLO 205) [%] | growth at 10 µM (SK-MEL-5) [%] | growth at 10 µM (MDA-MB-231) [%] | growth at 10 µM (SF-539) [%] | growth at 10 µM (MCF7) [%] | growth at 10 µM (HOP-92) [%] | also measured |
| --- | --- | --- | --- | --- | --- | --- | --- | --- | --- | --- | --- | --- | --- | --- | --- | --- | --- | --- | --- | --- | --- |
| Cc1cccc(NC(=O)c2sc3nc4c(cc3c2N)CN(Cc2ccccc2)CC4)c1 | 96.8 | 97.5 | 94.5 | 94.6 | 107 | 89.8 | 102 | 109 | 103 | 104 | 103 | 100 | 103 | 98 | 104 | 103 | 113 | 79.9 | 95.9 | 100 | growth at 10 µM (OVCAR-4): 105%; growth at 10 µM (OVCAR-3): 116%; growth at 10 µM (LOX IMVI): 95.8%; growth at 10 µM (SNB-75): 101%; growth at 10 µM (SF-268): 103%; growth at 10 µM (OVCAR-8): 98.2%; growth at 10 µM (SNB-19): 110%; growth at 10 µM (NCI-H460): 98.6%; growth at 10 µM (UO-31): 98.4%; growth at 10 µM (A498): 85.1%; growth at 10 µM (RPMI-8226): 101%; growth at 10 µM (T47D): 98.6%; growth at 10 µM (UACC-62): 110%; growth at 10 µM (CCRF-CEM): 98.9%; growth at 10 µM (NCI/ADR-RES): 101% |
| CC(C)N1CCc2nc3sc(C(=O)Nc4ccccc4)c(N)c3cc2C1 | 96.4 | 101 | 94 | 100 | 106 | 95.1 | 100 | 97.8 | 108 | 90.2 | 106 | 94.8 | 102 | 81.9 | 102 | 95 | 95.2 | 93 | 94.7 | 55.6 | growth at 10 µM (OVCAR-4): 105%; growth at 10 µM (OVCAR-3): 108%; growth at 10 µM (LOX IMVI): 102%; growth at 10 µM (SNB-75): 69.1%; growth at 10 µM (SF-268): 113%; growth at 10 µM (OVCAR-8): 95.9%; growth at 10 µM (SNB-19): 105%; growth at 10 µM (NCI-H460): 99.6%; growth at 10 µM (UO-31): 87.8%; growth at 10 µM (A498): 67.5%; growth at 10 µM (RPMI-8226): 98.2%; growth at 10 µM (T47D): 91.7%; growth at 10 µM (UACC-62): 103%; growth at 10 µM (CCRF-CEM): 100%; growth at 10 µM (NCI/ADR-RES): 100% |
| Nc1c(C(=O)N(c2ccccc2)c2ccccc2)sc2nc3c(cc12)C(=O)CCC3 | 89.3 | 89.5 | 110 | 92.3 | 101 | 106 | 103 | 113 | 102 | 130 | 102 | 104 | 111 | 103 | 109 | 102 | 85.9 | 81.7 | 99.6 | 103 | growth at 10 µM (OVCAR-3): 107%; growth at 10 µM (LOX IMVI): 94.3%; growth at 10 µM (SNB-75): 108%; growth at 10 µM (SF-268): 99.8%; growth at 10 µM (OVCAR-8): 105%; growth at 10 µM (SNB-19): 104%; growth at 10 µM (NCI-H460): 99.9%; growth at 10 µM (UO-31): 87%; growth at 10 µM (A498): 76.3%; growth at 10 µM (RPMI-8226): 94.8%; growth at 10 µM (T47D): 99.5%; growth at 10 µM (UACC-62): 109%; growth at 10 µM (CCRF-CEM): 96.1%; growth at 10 µM (NCI/ADR-RES): 101% |
